The test system of one test is P388. The test is described as follows: Cytotoxicity against mouse P388 cells. Type of test: functional.
For test [1], the system named is Stenotrophomonas maltophilia. The test is described as follows: Antibacterial activity against Stenotrophomonas maltophilia ATCC 13637 by broth microdilution assay. Type of test: functional, organism-based. In a few lines: (§1)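 Samples reconstituted in a small volume of sterile DMSO and diluted in the appropriate medium immediately before testing by established broth microdilution. MIC taken as the lowest concentration that inhibited all visible growth of the test organism (optically clear wells). Assays were repeated on separate days.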
For orientation: In broth dilution the organism is exposed to a series of concentrations in liquid medium.

The subject of another test is Micrococcus luteus. Briefly: Antibacterial activity against Micrococcus luteus Presque Isle 456 by broth microdilution assay. Type of test: functional, organism-based. In a few lines: as §1
For another test, the system named is Staphylococcus aureus. Briefly: Antibacterial activity against Staphylococcus aureus ATCC 29213 by broth microdilution assay. Type of test: functional, organism-based. In outline: as §1
In a further test the test system is Escherichia coli. Briefly: Antibacterial activity against Escherichia coli ATCC 25922 by broth microdilution assay. The format is functional, organism-based. In a few lines: as §1
The subject of a further test is Enterobacter cloacae. Briefly: Antibacterial activity against Enterobacter cloacae ATCC 13047 by broth microdilution assay. Type of test: functional, organism-based. In outline:
as §1

A further test relates to Enterococcus faecalis. The test is described as follows: Antibacterial activity against Enterococcus faecalis ATCC 29212 by broth microdilution assay. Type of test: functional, organism-based. In a few lines: as §1
The test system of a further test is Streptococcus pneumoniae. The test is described as follows: Antibacterial activity against Streptococcus pneumoniae ATCC 6303 by broth microdilution assay. Type of test: functional, organism-based. In a few lines: as §1
A further test concerns Neisseria gonorrhoeae. Briefly: Antibacterial activity against Neisseria gonorrhoeae ATCC 49226 by broth microdilution assay. The format is functional. In outline:
as §1

Another test concerns Candida albicans. Briefly: Antifungal activity against Candida albicans ATCC 90028 by broth microdilution assay. Type of test: functional, organism-based. In outline:
as §1

The test system of another test is Cryptococcus neoformans. Briefly: Antifungal activity against Cryptococcus neoformans ATCC 90112 by broth microdilution assay. The format is functional, organism-based. In a few lines: as §1

Values after ≈ are worked out from the molar mass of the structure shown. Active and inactive are the calls of the source. No cut-off for these calls is given here.

Take `Cc1c(O)c2c(c(C)c1CCO)CC(C)(C)C2`: the outcome (in the test on P388; in [1]; in the test on Micrococcus luteus; in the test on Staphylococcus aureus; in the test on Escherichia coli; with Enterobacter cloacae) was inactive. Also, the result in the test on Enterococcus faecalis, in the test with Streptococcus pneumoniae, in the test with Neisseria gonorrhoeae, with Candida albicans and in the test on Cryptococcus neoformans was inactive.
As to `CC(=O)c1cccc2oc(=O)[nH]c12`, the result (with P388; in test [1]; in the test on Micrococcus luteus; in the test with Staphylococcus aureus; in the test on Escherichia coli; in the test with Enterobacter cloacae) was inactive. Further, the result in the test with Enterococcus faecalis, with Streptococcus pneumoniae, in the test with Neisseria gonorrhoeae, in the test on Candida albicans and with Cryptococcus neoformans was inactive.
Take `Cc1c(O)c2c(c(C)c1CCO)C[C@@](C)(CO)C2`: the outcome (in the test on P388; in test [1]; in the test with Micrococcus luteus; in the test on Staphylococcus aureus; in the test with Escherichia coli; in the test on Enterobacter cloacae) was inactive. The outcome with Enterococcus faecalis, in the test with Streptococcus pneumoniae, in the test on Neisseria gonorrhoeae, with Candida albicans and with Cryptococcus neoformans was inactive.
For `C=C1[C@@H](O)[C@@H]2C[C@](C)(CO)CC2=C(C)C12CC2` [COPRINASTATIN 1], the EC50 with P388 (read-out: ED50 (the source's name)) was found to be 5.3 µg/mL (≈ 22.6 µM). Besides, the outcome (in test [1]; with Micrococcus luteus; in the test on Staphylococcus aureus; in the test with Escherichia coli; with Enterobacter cloacae; in the test with Enterococcus faecalis) was inactive. In addition, the result in the test with Streptococcus pneumoniae, with Candida albicans and in the test with Cryptococcus neoformans was inactive. The minimum inhibitory concentration (MIC) with Neisseria gonorrhoeae came to 32 µg/mL (≈ 137 µM).
As to `Cc1c(O)c2c(c(C)c1CCO)C[C@](C)(CO)C2`, the result (with P388; in test [1]; in the test on Micrococcus luteus; with Staphylococcus aureus; in the test with Escherichia coli; in the test on Enterobacter cloacae) was inactive. In addition, the result with Enterococcus faecalis, with Streptococcus pneumoniae, in the test on Neisseria gonorrhoeae, with Candida albicans and in the test on Cryptococcus neoformans was inactive.
`C=C1[C@@H](O)[C@@H]2CC(C)(C)CC2=C(CO)C12CC2`: the outcome (in the test with P388; in test [1]; with Micrococcus luteus; in the test with Staphylococcus aureus; in the test on Escherichia coli; with Enterobacter cloacae) was inactive. Besides, the outcome in the test with Enterococcus faecalis, in the test with Streptococcus pneumoniae, in the test on Neisseria gonorrhoeae, with Candida albicans and with Cryptococcus neoformans was inactive.

In general, MIC refers to the lowest concentration that inhibits growth of the organism. High values mean a need for much substance, low ones inhibition by little substance.

Source of the values: ChEMBL document CHEMBL1153741, “Antineoplastic agents. 556. Isolation and structure of Coprinastatin 1 from Coprinus cinereus” (2010).
